Measured values reported in ChEMBL document CHEMBL1124459, “Activity of aromatic substituted phenylpiperazines lacking affinity for dopamine binding sites in a preclinical test of antipsychotic efficacy” (J Med Chem, 1989).

Key:
[1] = target: Serotonin 1 (5-HT1) receptor (Rattus norvegicus, UniProt P28564+P30940+P19327+P28565); assay: Binding affinity in radioreceptor binding assay by using [3H]5-HT radioligand against 5-hydroxytryptamine 1 receptor; format: protein assay
[2] = target: T1, 5-hydroxytryptamine receptor 1B (Rattus norvegicus, UniProt P28564); assay: Binding affinity determined in radioreceptor binding assay by using [3H]5-HT radioligand against 5-hydroxytryptamine 1B receptor
In short: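 Rat cortical tissue labelled with [3H]serotonin. The incubation medium included 8-OH-DPAT at 100 nM final. Run in duplicate, with one to five concentration–response curves per compound.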

[3] = target: T2, 5-hydroxytryptamine receptor 1A (Rattus norvegicus, UniProt P19327)
T2 sequence (P19327 whole entry): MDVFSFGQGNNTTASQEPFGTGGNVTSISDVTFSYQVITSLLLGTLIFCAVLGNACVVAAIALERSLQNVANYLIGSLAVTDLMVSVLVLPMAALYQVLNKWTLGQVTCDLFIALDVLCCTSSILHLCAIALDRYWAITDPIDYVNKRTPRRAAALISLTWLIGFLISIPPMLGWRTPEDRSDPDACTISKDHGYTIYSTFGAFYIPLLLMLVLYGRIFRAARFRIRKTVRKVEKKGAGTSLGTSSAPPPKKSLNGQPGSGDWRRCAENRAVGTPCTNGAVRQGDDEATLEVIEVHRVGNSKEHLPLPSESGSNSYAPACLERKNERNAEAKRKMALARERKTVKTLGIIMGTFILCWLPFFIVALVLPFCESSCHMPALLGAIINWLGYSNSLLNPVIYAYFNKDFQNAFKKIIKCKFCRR

[4] = target: Serotonin 2 (5-HT2) receptor (Rattus norvegicus, UniProt P30994+P08909+P14842); assay: Binding affinity in radioreceptor binding assay by using [3H]5-HT radioligand against 5-hydroxytryptamine 2 receptor; format: protein assay
[5] = target: T3, Adrenergic receptor alpha-1 (Rattus norvegicus, UniProt P15823+P23944+P43140); assay: Binding affinity against rat Alpha-1 adrenergic receptor.; format: protein assay
T3 sequence (P15823 whole entry): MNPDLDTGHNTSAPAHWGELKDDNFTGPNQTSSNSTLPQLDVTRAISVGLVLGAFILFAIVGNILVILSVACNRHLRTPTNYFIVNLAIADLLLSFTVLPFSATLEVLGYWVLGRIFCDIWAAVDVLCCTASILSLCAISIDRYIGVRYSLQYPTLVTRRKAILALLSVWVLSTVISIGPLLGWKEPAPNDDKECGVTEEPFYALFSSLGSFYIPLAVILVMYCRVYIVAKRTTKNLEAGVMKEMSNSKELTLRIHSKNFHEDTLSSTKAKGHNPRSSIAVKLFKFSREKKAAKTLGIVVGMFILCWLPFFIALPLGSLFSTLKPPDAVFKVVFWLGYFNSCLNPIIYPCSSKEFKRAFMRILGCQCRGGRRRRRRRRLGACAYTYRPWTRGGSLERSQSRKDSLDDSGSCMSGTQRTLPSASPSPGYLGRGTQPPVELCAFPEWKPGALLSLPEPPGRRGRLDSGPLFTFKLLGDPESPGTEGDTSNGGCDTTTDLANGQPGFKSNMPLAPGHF
T3 sequence (P23944 whole entry): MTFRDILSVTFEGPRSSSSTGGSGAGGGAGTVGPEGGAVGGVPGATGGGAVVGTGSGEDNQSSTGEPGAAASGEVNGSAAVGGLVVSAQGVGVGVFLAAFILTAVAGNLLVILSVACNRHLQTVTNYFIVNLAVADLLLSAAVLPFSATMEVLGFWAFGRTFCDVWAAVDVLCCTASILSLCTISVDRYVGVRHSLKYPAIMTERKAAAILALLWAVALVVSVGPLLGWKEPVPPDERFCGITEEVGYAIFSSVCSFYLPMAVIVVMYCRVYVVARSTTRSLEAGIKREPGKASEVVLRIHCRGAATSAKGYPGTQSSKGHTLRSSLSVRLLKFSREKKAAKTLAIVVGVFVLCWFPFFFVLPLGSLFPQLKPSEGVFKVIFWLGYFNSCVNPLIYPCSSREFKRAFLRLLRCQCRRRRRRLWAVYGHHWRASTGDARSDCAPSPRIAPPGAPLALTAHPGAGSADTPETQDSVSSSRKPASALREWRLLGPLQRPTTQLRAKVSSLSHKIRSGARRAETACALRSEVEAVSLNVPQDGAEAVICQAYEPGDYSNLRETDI
T3 sequence (P43140 whole entry): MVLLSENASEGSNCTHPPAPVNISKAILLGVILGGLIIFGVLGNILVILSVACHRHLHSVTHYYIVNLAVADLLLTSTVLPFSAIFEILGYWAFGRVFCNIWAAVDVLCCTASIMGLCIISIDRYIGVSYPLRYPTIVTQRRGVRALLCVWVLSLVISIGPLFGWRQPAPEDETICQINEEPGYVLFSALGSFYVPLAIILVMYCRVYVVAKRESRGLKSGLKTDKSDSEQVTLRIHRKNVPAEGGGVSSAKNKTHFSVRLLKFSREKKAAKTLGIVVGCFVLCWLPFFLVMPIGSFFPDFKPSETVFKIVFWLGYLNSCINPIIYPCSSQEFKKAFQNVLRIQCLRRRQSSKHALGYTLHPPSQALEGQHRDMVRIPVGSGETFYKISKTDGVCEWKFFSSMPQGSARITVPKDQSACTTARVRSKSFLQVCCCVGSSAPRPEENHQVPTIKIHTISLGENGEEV

D(1A) dopamine receptor [6] = target: T4, D(1A) dopamine receptor (Rattus norvegicus, UniProt P18901); assay: Binding affinity at rat Dopamine receptor D1 by [3H]SCH-23390 displacement.
In short: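 Rat striatal tissue suspended in 20 mM NaHepes without sucrose, at 250 volumes of the tissue weight. Labelled with [3H]SCH-23390 added as a 3 nM solution. Nonspecific binding set with unlabelled SCH-23390 added as a 30 μM solution. Incubated 20 min. Run in duplicate, with one to five concentration–response curves per compound.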

D(2) dopamine receptor [7] = target: T5, D(2) dopamine receptor (Rattus norvegicus, UniProt P61169); assay: Binding affinity against rat Dopamine receptor D2.
Rattus norvegicus [8] = assay: Effective dose in blocking conditioned avoidance responding (CAR) in the rat when administered intraperitoneally; format: functional; details: ip
In short: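 Rats trained on a discrete-trial single-lever conditioned avoidance task, dosed ip and tested at the time of peak effect. Each dose was given to 6–12 rats. CAR reduction and loss of escape responding were recorded.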

[9] = target: T2, 5-hydroxytryptamine receptor 1A; assay: Binding affinity in radioreceptor binding assay by using [3H]5-HT radioligand against 5-hydroxytryptamine 1A receptor
[10] = target: T1, 5-hydroxytryptamine receptor 1B; assay: Binding affinity in radioreceptor binding assay by using [3H]5-HT radioligand against 5-hydroxytryptamine 1B receptor
In short: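 Rat cortical membranes; [3H]serotonin as ligand, as in the 5-HT-1 assay, with 8-OH-DPAT added at 100 nM final to the incubation medium; assays run in duplicate; one to five concentration-response curves per compound.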

D(1A) dopamine receptor [11] = target: T4, D(1A) dopamine receptor; assay: Binding affinity in radioreceptor binding assay by using [3H]5-HT radioligand against Dopamine receptor D1
D(2) dopamine receptor [12] = target: T5, D(2) dopamine receptor; assay: Binding affinity in radioreceptor binding assay by using [3H]5-HT radioligand against Dopamine receptor D2
Rattus norvegicus [13] = species on record: Rattus norvegicus; assay: The percent loss of escape responding was determined for the estimated effective dose 50 values for CAR block; format: functional

T1 sequence (P28564 whole entry): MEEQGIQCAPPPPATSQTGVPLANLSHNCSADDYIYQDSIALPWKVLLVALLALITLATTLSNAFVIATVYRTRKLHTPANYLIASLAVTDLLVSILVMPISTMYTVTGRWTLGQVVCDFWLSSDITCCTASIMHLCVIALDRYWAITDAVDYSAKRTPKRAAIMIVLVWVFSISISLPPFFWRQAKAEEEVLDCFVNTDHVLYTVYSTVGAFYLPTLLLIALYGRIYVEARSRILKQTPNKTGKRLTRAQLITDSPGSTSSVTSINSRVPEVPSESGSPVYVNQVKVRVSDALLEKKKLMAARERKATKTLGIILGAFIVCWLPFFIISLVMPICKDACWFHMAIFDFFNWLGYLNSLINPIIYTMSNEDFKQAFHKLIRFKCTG
T5 sequence (P61169 whole entry): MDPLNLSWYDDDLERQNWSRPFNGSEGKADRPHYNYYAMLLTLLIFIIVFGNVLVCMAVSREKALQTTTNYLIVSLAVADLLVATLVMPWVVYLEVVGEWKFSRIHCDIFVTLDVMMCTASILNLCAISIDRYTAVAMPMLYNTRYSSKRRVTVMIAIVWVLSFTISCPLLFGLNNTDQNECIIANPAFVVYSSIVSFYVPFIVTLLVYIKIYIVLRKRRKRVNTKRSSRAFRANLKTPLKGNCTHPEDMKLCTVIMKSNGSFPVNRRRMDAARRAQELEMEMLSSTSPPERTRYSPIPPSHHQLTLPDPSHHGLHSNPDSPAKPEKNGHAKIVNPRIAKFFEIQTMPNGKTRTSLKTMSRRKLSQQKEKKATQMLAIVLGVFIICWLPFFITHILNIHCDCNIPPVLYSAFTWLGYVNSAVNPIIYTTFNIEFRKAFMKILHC
T4 sequence (P18901 whole entry): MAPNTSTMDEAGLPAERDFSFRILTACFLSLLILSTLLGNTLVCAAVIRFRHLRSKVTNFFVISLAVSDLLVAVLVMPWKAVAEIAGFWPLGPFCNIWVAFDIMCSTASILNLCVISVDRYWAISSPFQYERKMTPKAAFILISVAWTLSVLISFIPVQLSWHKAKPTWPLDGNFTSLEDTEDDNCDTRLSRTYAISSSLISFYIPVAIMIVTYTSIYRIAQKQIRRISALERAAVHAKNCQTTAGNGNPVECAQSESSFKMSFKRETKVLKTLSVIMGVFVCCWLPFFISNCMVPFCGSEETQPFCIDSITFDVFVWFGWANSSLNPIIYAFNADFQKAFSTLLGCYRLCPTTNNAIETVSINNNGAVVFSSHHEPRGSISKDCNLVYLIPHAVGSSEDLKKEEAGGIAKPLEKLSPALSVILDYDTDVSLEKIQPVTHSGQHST

| Structure (SMILES) | Ki [1] [nM] | Ki [2] [nM] | Ki [3] [nM] | Ki [4] [nM] | Ki [5] [nM] | Ki (D(1A) dopamine receptor [6]) [nM] | Ki (D(2) dopamine receptor [7]) [nM] | ED50 (Rattus norvegicus [8]) [mg/kg] | Ki [9] [nM] | Ki [10] [nM] | Ki (D(1A) dopamine receptor [11]) [nM] | Ki (D(2) dopamine receptor [12]) [nM] | Loss (Rattus norvegicus [13]) [%] |
| --- | --- | --- | --- | --- | --- | --- | --- | --- | --- | --- | --- | --- | --- |
| Oc1ccccc1N1CCNCC1 | 117 | 74.2 | 35.3 | > 1000 | 516 | > 1000 | > 1000 | 26.2 | – | – | – | – | – |
| FC(F)(F)c1cccc(N2CCNCC2)c1 | – | – | – | 31.1 | 337 | – | – | 2.6 | 80.6 | 2.25 | > 1000 | 530 | 0.6 |
